We go through two compounds from ChEMBL document CHEMBL3526048, “In vitro metabolism of rivoglitazone, a novel peroxisome proliferator-activated receptor γ agonist, in rat, monkey, and human liver microsomes and freshly isolated hepatocytes” (Drug Metab Dispos, 2011).

Series [1] relates to Liver microsome. As to the kind of experiment: Drug metabolism in human liver microsomes assessed as formation of (2S,3S,4S,5R,6R)-6-((1-carboxy-2-(4-((6-methoxy-1-methyl-1H-benzo[d]imidazol-2-yl)methoxy)phenyl)ethylthio)carbonylamino)-3,4,5-trihydroxytetrahydro-2H-pyran-2-carboxylic acid at 20 uM after 4 hrs by radio-HPLC/LC-MS/MS analysis in presence of UDPGA and UDPGA/SAM. The format is ADME.

Series [2] can be described thus: Drug metabolism in human hepatocytes assessed as formation of 3-(4-((6-methoxy-1-methyl-1H-benzo[d]imidazol-2-yl)methoxy)phenyl)-2-(methylthio)propanoic acid at 30 uM after 3 hrs by radio-HPLC/LC-MS/MS analysis in presence of NADPH-generating system/SAM and UDPGA/SAM. It counts as ADME, cell-based, Hepatocyte.
Series [3] can be described thus: Drug metabolism in rat hepatocytes assessed as formation of 2-((4-((2,4-dioxothiazolidin-5-yl)methyl)phenoxy)methyl)-1-methyl-1H-benzo[d]imidazol-6-yl hydrogen sulfate at 30 uM after 3 hrs by radio-HPLC/LC-MS/MS analysis. The format is ADME, cell-based, Hepatocyte.
Series [4] deals with Liver microsome. As to the kind of experiment: Drug metabolism in Sprague-Dawley rat liver microsomes assessed as formation of (2S,3S,4S,5R,6R)-3,4,5-trihydroxy-6-(5-(4-((6-methoxy-1-methyl-1H-benzo[d]imidazol-2-yl)methoxy)benzyl)-2,4-dioxothiazolidin-3-yl)tetrahydro-2H-pyran-2-carboxylic acid at 20 uM after 4 hrs by radio-HPLC/LC-MS/MS analysis in presence of UDPGA and UDPGA/SAM. The format is ADME.

A further series addresses Cytochrome P450 3A4 (Homo sapiens, UniProt P08684). As to the kind of experiment: Activity of human CYP3A4 expressed in microsomes isolated from baculovirus infected insect cell assessed as enzyme-mediated 3-(4-((6-methoxy-1-methyl-1H-benzo[d]imidazol-2-yl)methoxy)phenyl)-2-(methylsulfonyl)propanamide formation at 20 uM after 2 hrs by radio-HPLC/LC-MS/MS analysis in presence of NADPH-generating system/SAM. It counts as ADME.

For the next series, the target named is Cytochrome P450 3A5 (Homo sapiens, UniProt P20815). As to the kind of experiment: Activity of human CYP3A5 expressed in microsomes isolated from baculovirus infected insect cell assessed as enzyme-mediated 3-(4-((6-methoxy-1-methyl-1H-benzo[d]imidazol-2-yl)methoxy)phenyl)-2-(methylsulfonyl)propanamide formation at 20 uM after 2 hrs by radio-HPLC/LC-MS/MS analysis in presence of NADPH-generating system/SAM. The format is ADME. The method in brief: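 cDNA-expressed human CYP3A5 in baculovirus-insect-cell microsomes (1 mg/ml protein) was incubated with [¹⁴C]rivoglitazone (20 μM) in 50 mM potassium phosphate (pH 7.4) or 100 mM Tris-HCl (pH 7.5). NADPH-generating system: 2 mM NADP⁺, 20 mM glucose 6-phosphate, 2 units/ml G6PDH, 10 mM MgCl₂. Incubation ran 2 h at 37°C with shaking; insect-cell control supersomes served as control. Acetonitrile stop, supernatant concentrated, then radio-HPLC, LC-MS and LC-MS/MS.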

Another series deals with Cytochrome P450 2C9 (Homo sapiens, UniProt P11712). As to the kind of experiment: Activity of human CYP2C9 expressed in microsomes isolated from baculovirus infected insect cell assessed as enzyme-mediated compound formation treated with [14C]-rivoglitazone at 20 uM after 2 hrs by radio-HPLC/LC-MS/MS analysis in presence of NADPH-generating system. It counts as ADME. The method in brief: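 Baculovirus-insect-cell microsomes expressing the human CYP (1 mg/ml protein) were incubated with [14C]rivoglitazone (20 μM) in 50 mM potassium phosphate (pH 7.4) or 100 mM Tris-HCl (pH 7.5) with an NADPH-generating system (2 mM NADP+, 20 mM glucose 6-phosphate, 2 units/ml G6PDH, 10 mM MgCl2) for 2 h at 37°C. Insect-cell control supersomes served as the control. Reactions were stopped with acetonitrile, and the concentrated supernatants were analysed by radio-HPLC, LC-MS and LC-MS/MS.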

The next series has as its target T1, Cytochrome P450 1A2 (Homo sapiens, UniProt P05177).
T1 sequence (P05177 whole entry): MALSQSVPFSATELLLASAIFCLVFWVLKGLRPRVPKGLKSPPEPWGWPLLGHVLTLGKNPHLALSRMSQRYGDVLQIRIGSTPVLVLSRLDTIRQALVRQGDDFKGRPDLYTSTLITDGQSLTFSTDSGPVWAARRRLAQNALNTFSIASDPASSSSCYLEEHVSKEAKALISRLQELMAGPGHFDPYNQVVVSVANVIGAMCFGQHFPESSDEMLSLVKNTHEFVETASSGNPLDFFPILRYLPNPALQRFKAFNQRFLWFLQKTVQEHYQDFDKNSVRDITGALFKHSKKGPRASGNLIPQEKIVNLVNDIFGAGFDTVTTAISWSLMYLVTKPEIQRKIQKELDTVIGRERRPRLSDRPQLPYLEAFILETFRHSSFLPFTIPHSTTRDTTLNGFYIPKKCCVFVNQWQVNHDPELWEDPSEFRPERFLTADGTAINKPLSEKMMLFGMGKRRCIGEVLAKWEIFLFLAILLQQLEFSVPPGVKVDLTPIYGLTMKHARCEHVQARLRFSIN
Description: Activity of human CYP1A2 expressed in microsomes isolated from baculovirus infected insect cell assessed as enzyme-mediated compound formation treated with [14C]-rivoglitazone at 20 uM after 2 hrs by radio-HPLC/LC-MS/MS analysis in presence of NADPH-generating system. The format is ADME. The method in brief: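 Baculovirus/insect-cell microsomes expressing single human CYPs, 1 mg/ml protein, with 50 mM potassium phosphate (pH 7.4) or 100 mM Tris-HCl (pH 7.5). NADPH-generating system: 2 mM NADP⁺, 20 mM glucose 6-phosphate, 2 units/ml G6PDH, 10 mM MgCl₂. [¹⁴C]rivoglitazone at 20 μM, 2 h at 37°C with shaking. Control used insect-cell control supersomes. Stopped with acetonitrile; supernatant concentrated under nitrogen; metabolites analysed by radio-HPLC, LC-MS and LC-MS/MS.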

Cytochrome P450 3A5, sequence (P20815 whole entry): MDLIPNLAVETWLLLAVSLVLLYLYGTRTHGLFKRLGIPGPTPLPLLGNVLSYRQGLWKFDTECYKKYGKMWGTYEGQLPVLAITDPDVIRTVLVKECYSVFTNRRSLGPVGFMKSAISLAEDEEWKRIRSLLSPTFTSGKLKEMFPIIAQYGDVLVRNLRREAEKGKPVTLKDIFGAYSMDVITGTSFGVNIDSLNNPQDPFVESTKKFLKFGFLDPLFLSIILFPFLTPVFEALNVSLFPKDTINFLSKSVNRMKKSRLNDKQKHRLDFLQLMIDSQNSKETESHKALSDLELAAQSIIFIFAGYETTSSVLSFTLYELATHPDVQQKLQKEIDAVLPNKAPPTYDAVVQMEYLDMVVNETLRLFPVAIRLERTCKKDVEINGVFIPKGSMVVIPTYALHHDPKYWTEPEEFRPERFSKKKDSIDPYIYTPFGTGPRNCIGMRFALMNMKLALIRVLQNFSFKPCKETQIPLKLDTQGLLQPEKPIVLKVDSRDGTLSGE
Cytochrome P450 3A4, sequence (P08684 whole entry): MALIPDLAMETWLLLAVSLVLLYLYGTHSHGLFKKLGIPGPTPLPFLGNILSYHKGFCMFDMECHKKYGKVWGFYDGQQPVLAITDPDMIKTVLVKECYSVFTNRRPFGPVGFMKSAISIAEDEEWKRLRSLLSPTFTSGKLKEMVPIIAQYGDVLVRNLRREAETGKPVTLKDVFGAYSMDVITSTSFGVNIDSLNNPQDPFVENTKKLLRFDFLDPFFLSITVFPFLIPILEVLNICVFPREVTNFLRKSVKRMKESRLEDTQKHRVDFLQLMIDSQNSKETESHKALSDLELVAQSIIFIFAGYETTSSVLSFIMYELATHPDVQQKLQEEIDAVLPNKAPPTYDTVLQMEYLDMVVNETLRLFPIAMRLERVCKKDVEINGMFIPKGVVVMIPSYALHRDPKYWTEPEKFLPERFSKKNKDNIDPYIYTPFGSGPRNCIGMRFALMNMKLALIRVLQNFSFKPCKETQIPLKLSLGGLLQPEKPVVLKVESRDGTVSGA
Cytochrome P450 2C9, sequence (P11712 whole entry): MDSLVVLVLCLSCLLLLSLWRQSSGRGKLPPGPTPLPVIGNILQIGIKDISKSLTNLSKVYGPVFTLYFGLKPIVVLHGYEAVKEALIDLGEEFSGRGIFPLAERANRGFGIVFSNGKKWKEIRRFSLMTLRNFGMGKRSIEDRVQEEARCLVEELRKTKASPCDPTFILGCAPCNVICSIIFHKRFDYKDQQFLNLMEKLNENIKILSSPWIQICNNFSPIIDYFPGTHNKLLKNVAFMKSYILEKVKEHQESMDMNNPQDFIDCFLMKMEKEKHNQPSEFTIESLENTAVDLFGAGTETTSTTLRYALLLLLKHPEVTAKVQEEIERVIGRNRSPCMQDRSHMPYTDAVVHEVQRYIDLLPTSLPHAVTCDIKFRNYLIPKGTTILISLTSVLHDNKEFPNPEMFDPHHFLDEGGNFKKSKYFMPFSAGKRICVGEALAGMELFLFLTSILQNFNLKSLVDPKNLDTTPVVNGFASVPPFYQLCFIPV

Take `COc1ccc2nc(COc3ccc(C[14CH]4SC(=O)NC4=O)cc3)n(C)c2c1.Cl` (racemic): the Drug metabolism result with Liver microsome [1] is listed as “metabolite_detected”; in series [2] it was “metabolite_not_detected”; in series [3], “metabolite_detected”; in the series on Liver microsome [4], “metabolite_detected”; on Cytochrome P450 3A4, “metabolite_not_detected”; at Cytochrome P450 3A5 it was “metabolite_not_detected”.

`COc1ccc2nc(COc3ccc(CC(S)C(=O)O)cc3)n(C)c2c1` (stereo not drawn): the Drug metabolism entry on Cytochrome P450 2C9 and on Cytochrome P450 1A2 was “metabolite_detected” throughout.
